viability, differential viability (reversal) and inhibition data for twelve compounds are collected here from PubChem BioAssay.

Molecules are shown by their SMILES. Active and inactive are the calls of the source. Rule as the data show it, unless noted: active = inhibition above about 30%; inactive = the rest.

Experiment [1] can be described thus: SK-BR-3 cell growth inhibitors, pilot screen, 24 h, human (AID 572;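 active = viability at or below 10% of carrier control in both of two separate runs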;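 also: compound exposure lasted between 18 and 24 h rather than exactly 24 h; 100% = carrier-treated control wells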). The conditions noted are these: SK-BR-3 viability, CellTiter-Glo luminescence, at 10 µM, stronger effect = lower value.
A short description of experiment [2]: HUVEC growth inhibition – cell-based, human, primary screen (AID 575;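 active = viability at or below 30% in both replicate assays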;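 also: 100% = median of untreated cell wells with 0.1% DMSO on each plate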). The conditions noted are these: HUVEC proliferation, CellTiter-Glo luminescence, 72 h; at 10 µM; stronger effect = lower value. The method in brief:
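System – primary HUVEC, no more than 12 passages · Medium – Low-serum (2% FBS) EBM, supplemented · Times – 72 h exposure, 37 °C, 5% CO2, 30 min RT equilibration · Measured by – luminescent ATP assay · Read-out – % viability relative to median vehicle-well signal on each plate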

Experiment [3] is described as follows: growth inhibitors of H69AR lung tumor, primary screen, human, duplicate replicates (AID 580;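 active = viability at or under a set limit in both replicates, limit being median viability minus 3 SD, cut at about 48% in these data, passing the limit was not always enough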;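 also: 100% = mean luminescence of untreated wells and 0% = no signal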). The conditions noted are these: H69AR lung tumor cells viability, ATP luminescence, 72 h; at 10 µM; stronger effect = lower value.
Experiment [4] in a line: reversal of MRP1-mediated doxorubicin resistance, pilot screen, H69AR cells, doxorubicin co-treatment (AID 601;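 active = viability loss from added drug above about 55%, and viability with drug at most 40%, in both replicates, limit read from the data, passing the limit was not always enough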). The conditions noted are these: CellTiter-Glo, 72 h, at 10 µM; for differential viability (reversal): stronger effect = higher value.
Experiment [5] can be described thus: 384-well plate pilot, post-Golgi transport modulator project, inhibition of yeast transport mutant growth (AID 636; in the data active = inhibition above about 31%). Particulars: absorbance 615 nm, about 18 h, stronger effect = higher value.
A short description of experiment [6]: growth suppression of yeast trafficking mutant, preliminary HTS, modulators of trafficking downstream of Golgi apparatus project, 1536-format plate, OD 615 nm (AID 637). The conditions noted are these: yeast transport mutant growth, absorbance 615 nm, 18 h; stronger effect = higher value.
Setting [7] is: H69AR cells + 2 uM doxorubicin, measured here: viability with 2 uM doxorubicin, stronger effect = lower value.
[8] abbreviates: H69AR cells, compound alone cytotoxicity.

For `COc1cc(C(=O)NCC(=O)OCC(=O)c2ccc[nH]2)cc(OC)c1OC`, the viability was 76% (inactive) in experiment [1]; 101% (inactive) in experiment [2]; 91.5% (inactive) in experiment [3]; 95.3% in experiment [4] (setting [7]); 91.5% in experiment [4] (setting [8]). The differential viability (reversal) in experiment [4] (H69AR cells + 2 uM doxorubicin) was -3.86% (inactive). Also, the inhibition in experiment [5] was -4.38% (inactive); in experiment [6] it was -0.55% (inactive).
As for `CNC(=O)CSc1nc2c(c(=O)n(C)c(=O)n2C)n1Cc1ccc(C)cc1`, the viability in experiment [1] was 100% (inactive); in experiment [2], 92.4% (inactive); in experiment [3], 96.2% (inactive); in experiment [4] (setting [7]), 79.9%; in experiment [4] (setting [8]), 96.2%. Further, in experiment [4] (H69AR cells + 2 uM doxorubicin), the differential viability (reversal) was 16.2% (inactive). Besides, the inhibition in experiment [5] is -2% (inactive); in experiment [6] it was -7.45% (inactive).
Take `CCOC(=O)c1ccc(NS(=O)(=O)c2ccc3c(c2)CCCN3C(C)=O)cc1`: the viability was 118% (inactive) in experiment [1]; 104% (inactive) in experiment [2]; 89.8% (inactive) in experiment [3]; 98.7% in experiment [4] (setting [7]); 89.8% in experiment [4] (setting [8]). For the same compound, the differential viability (reversal) in experiment [4] (H69AR cells + 2 uM doxorubicin) is -8.91% (inactive). Besides, the inhibition in experiment [5] is 0.91% (inactive); in experiment [6] it was -0.16% (inactive).
Turning to `Cc1ccc(-n2ncc3c(=O)n(CC(=O)NCc4ccco4)cnc32)cc1`, the viability is 105% (inactive) in experiment [1]; 76.5% (inactive) in experiment [2]; 81.3% (inactive) in experiment [3]; 93.6% in experiment [4] (setting [7]); 81.3% in experiment [4] (setting [8]). For the same compound, in experiment [4] (H69AR cells + 2 uM doxorubicin), the differential viability (reversal) is -12.3% (inactive). For the same compound, the inhibition in experiment [5] is 1.92% (inactive); in experiment [6] it was 1.77% (inactive).
For the compound `N[C@@H](C(=O)N[C@@H]1C(=O)N2C(C(=O)O)=C(Cl)CS[C@H]12)c1ccccc1`, the viability is 108% (inactive) in experiment [1]; 98% (inactive) in experiment [2]; 114% (inactive) in experiment [3]; 103% in experiment [4] (setting [7]); 114% in experiment [4] (setting [8]). Moreover, the differential viability (reversal) in experiment [4] (H69AR cells + 2 uM doxorubicin) is 10.7% (inactive). The inhibition in experiment [5] is -2.6% (inactive); in experiment [6] it was 4.83% (inactive).
With `CN(C)c1ccc(C2C3=C(CCCC3=O)OC3=C2C(=O)CCC3)cc1`, the viability in experiment [1] is 90% (inactive); in experiment [2] it was 97% (inactive); in experiment [3], 92.5% (inactive); in experiment [4] (setting [7]), 89.7%; in experiment [4] (setting [8]) it was 92.5%. In experiment [4] (H69AR cells + 2 uM doxorubicin), the differential viability (reversal) is 2.78% (inactive). Further, the inhibition in experiment [5] is -5.73% (inactive); in experiment [6] it was -2.18% (inactive).
For the compound `Cc1ccc(-c2nnc(-c3cccc(Br)c3)o2)cc1`, the viability in experiment [1] is 106% (inactive); in experiment [2], 99.7% (inactive); in experiment [3], 89.6% (inactive); in experiment [4] (setting [7]) it was 92.7%; in experiment [4] (setting [8]) it was 89.6%. Further, the differential viability (reversal) in experiment [4] (H69AR cells + 2 uM doxorubicin) is -3% (inactive). Also, the inhibition in experiment [5] is -6.76% (inactive); in experiment [6] it was 4% (inactive).
Consider `Cc1nc2ccc(S(=O)(=O)NCC(=O)N3CCCCC3)cc2s1`, for which the viability in experiment [1] is 116% (inactive); in experiment [2], 100% (inactive); in experiment [3], 87.4% (inactive); in experiment [4] (setting [7]), 85%; in experiment [4] (setting [8]), 87.4%. Also, the differential viability (reversal) in experiment [4] (H69AR cells + 2 uM doxorubicin) is 2.37% (inactive). Moreover, the inhibition is -2.99% (inactive) in experiment [5] and 0.16% (inactive) in experiment [6].
In the case of `O=C(C1CCCO1)N1CCN(S(=O)(=O)c2ccccc2)CC1` (stereo unspecified), the viability was 79% (inactive) in experiment [1]; 98.1% (inactive) in experiment [2]; 99.1% (inactive) in experiment [3]; 105% in experiment [4] (setting [7]); 99.1% in experiment [4] (setting [8]). In addition, in experiment [4] (H69AR cells + 2 uM doxorubicin), the differential viability (reversal) was -6.22% (inactive). The inhibition in experiment [5] was -6.3% (inactive); in experiment [6] it was 3.27% (inactive).
In the case of `COc1ccc(S(=O)(=O)Nc2ccc(Cl)cn2)c(C)c1C`, the viability in experiment [1] is 100% (inactive); in experiment [2], 107% (inactive); in experiment [3], 88.5% (inactive); in experiment [4] (setting [7]), 87.8%; in experiment [4] (setting [8]) it was 88.5%. Moreover, the differential viability (reversal) in experiment [4] (H69AR cells + 2 uM doxorubicin) is 0.69% (inactive). Besides, the inhibition in experiment [5] was -0.93% (inactive); in experiment [6], 0% (inactive).
As to `OC1C=CSc2nc3ccccc3n21` (stereo unspecified), the viability was 83.5% (inactive) in experiment [1]; 79% (inactive) in experiment [2]; 66.8% (inactive) in experiment [3]; 75% in experiment [4] (setting [7]); 66.8% in experiment [4] (setting [8]). For the same compound, the differential viability (reversal) in experiment [4] (H69AR cells + 2 uM doxorubicin) was -8.25% (inactive). The inhibition was -5.68% (inactive) in experiment [5] and 1.8% (inactive) in experiment [6].
As to `COc1ccc2c(c1)c(CC(=O)OCC(=O)O)c(C)n2C(=O)c1ccc(Cl)cc1`, the viability in experiment [1] was 133% (inactive); in experiment [2], 66.8% (inactive); in experiment [3] it was 96.2% (inactive); in experiment [4] (setting [7]) it was 90.9%; in experiment [4] (setting [8]), 96.2%. For the same compound, the differential viability (reversal) in experiment [4] (H69AR cells + 2 uM doxorubicin) is 5.33% (inactive). The inhibition in experiment [5] was -5.06% (inactive); in experiment [6], -0.67% (inactive).
